Reference: ChEMBL document CHEMBL1123542, “Alpha-adrenoreceptor reagents. 4. Resolution of some potent selective prejunctional alpha 2-adrenoreceptor antagonists” (J Med Chem, 1986)

Assays:
[1] = molecular target: T1, Adrenergic receptor alpha-1 (Rattus norvegicus, UniProt P15823+P23944+P43140); experiment: Displacement of [3H]prazosin from alpha-1 adrenergic receptor from rat brain cerebral cortex; type: tissue-based
T1 sequence (P15823 whole entry): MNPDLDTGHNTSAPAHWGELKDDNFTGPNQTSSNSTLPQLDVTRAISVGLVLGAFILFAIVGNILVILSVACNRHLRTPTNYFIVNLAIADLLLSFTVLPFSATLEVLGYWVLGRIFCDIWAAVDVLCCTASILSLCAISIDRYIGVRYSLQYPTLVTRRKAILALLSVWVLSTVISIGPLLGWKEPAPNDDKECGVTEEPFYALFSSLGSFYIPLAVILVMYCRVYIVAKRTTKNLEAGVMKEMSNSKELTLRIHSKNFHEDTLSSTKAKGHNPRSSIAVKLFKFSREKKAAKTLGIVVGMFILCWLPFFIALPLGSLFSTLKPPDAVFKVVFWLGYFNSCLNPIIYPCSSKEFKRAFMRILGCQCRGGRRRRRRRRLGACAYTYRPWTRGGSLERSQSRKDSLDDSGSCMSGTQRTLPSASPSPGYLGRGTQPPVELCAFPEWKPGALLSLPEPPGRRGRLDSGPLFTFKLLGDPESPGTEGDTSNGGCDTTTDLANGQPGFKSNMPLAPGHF
T1 sequence (P23944 whole entry): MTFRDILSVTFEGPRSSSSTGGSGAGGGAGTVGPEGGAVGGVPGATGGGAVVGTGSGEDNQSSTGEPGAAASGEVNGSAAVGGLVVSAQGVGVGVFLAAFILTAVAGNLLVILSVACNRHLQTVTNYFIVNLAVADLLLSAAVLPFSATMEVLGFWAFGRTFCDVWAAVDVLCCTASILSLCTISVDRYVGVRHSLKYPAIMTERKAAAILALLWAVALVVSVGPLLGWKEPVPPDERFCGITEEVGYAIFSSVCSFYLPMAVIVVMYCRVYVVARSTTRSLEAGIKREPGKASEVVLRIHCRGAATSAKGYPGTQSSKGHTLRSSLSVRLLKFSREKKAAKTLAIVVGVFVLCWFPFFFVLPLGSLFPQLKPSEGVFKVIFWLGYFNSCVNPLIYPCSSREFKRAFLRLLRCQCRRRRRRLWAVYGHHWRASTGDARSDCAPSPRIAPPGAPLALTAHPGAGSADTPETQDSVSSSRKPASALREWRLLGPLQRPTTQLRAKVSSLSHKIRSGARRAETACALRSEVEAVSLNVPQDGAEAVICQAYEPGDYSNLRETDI
T1 sequence (P43140 whole entry): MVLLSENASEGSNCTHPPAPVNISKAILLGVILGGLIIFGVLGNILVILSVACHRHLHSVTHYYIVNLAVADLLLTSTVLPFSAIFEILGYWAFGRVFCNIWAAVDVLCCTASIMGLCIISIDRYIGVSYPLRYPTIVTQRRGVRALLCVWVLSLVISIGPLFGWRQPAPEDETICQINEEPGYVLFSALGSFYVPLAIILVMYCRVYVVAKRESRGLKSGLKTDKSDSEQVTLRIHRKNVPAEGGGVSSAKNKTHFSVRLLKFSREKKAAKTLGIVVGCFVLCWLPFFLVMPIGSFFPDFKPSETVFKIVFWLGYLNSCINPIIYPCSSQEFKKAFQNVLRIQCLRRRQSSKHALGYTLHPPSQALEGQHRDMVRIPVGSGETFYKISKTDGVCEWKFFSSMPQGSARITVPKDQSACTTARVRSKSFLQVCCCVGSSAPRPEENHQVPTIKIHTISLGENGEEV
Outline: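 Rat cerebral cortical membranes. Ki (nM) from displacement of saturable [3H]prazosin binding at α1 sites.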

[2] = molecular target: T2, Adrenergic receptor alpha-2 (Rattus norvegicus, UniProt P22086+P19328+P22909); experiment: Displacement of [3H]idazoxan from alpha-2 adrenergic receptor from rat brain cerebral cortex.; type: tissue-based
T2 sequence (P22086 whole entry): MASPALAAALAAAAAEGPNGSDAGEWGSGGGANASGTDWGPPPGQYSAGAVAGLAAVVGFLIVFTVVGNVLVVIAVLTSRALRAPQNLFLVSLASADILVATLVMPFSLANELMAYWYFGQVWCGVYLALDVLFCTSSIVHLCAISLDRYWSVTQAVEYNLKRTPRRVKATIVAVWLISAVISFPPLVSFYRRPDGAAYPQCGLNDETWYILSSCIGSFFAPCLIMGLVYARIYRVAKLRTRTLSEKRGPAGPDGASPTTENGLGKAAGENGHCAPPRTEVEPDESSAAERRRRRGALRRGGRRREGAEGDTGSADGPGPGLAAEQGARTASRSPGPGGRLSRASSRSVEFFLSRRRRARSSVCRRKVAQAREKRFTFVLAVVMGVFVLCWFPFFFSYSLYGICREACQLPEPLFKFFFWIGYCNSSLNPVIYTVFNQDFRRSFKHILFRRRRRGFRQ
T2 sequence (P19328 whole entry): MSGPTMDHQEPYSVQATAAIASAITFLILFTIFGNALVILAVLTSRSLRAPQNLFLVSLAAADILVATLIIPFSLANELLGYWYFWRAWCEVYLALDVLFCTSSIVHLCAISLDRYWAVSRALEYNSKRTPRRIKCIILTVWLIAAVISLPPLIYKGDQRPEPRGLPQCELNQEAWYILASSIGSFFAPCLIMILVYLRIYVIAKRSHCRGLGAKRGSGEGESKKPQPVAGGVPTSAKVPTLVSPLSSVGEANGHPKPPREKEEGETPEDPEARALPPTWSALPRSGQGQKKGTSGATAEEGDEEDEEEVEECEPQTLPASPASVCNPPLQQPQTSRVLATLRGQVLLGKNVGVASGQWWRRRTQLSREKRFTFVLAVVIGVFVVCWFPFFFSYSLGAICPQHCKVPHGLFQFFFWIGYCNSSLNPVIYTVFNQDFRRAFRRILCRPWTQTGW
T2 sequence (P22909 whole entry): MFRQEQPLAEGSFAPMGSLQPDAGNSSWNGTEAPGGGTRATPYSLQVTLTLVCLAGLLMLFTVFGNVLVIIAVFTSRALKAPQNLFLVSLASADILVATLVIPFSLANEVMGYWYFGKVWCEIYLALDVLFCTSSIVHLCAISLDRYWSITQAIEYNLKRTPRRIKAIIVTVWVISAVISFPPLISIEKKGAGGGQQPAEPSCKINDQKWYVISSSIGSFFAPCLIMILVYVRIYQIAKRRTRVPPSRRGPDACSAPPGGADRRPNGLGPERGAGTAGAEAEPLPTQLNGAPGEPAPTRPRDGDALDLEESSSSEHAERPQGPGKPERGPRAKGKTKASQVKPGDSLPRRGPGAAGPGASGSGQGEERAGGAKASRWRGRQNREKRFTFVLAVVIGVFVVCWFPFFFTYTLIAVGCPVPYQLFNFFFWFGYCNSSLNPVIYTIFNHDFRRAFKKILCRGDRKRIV
Outline: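 Rat cerebral cortical membranes. Ki (nM) from displacement of saturable [3H]idazoxan binding at α2 sites.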

[3] = tested on: Rattus norvegicus; experiment: Compound was evaluated in vivo for the reversal of maximal inhibitory effect of clonidine at 100 ug/kg(iv) in pithed rat vas deferens preparation; type: functional
[4] = tested on: Alpha-2 adrenergic receptor (Rattus norvegicus); experiment: Compound was evaluated for its ability to antagonise the inhibitory activity of clonidine, relative to idazoxan at prejunctional alpha-2 adrenergic receptor in rat vas deferens.
[5] = tested on: Alpha-1 adrenergic receptor (Rattus norvegicus); experiment: Compound was evaluated for its ability to antagonise the inhibitory activity of phenylephrine, relative to idazoxan at postjunctional alpha-1 adrenergic receptor in rat anococcygeus.
[6] = molecular target: T3, Adrenergic receptor alpha-1 (Rattus norvegicus) (UniProt P15823+P23944+P43140); experiment: Compound was evaluated for the antagonist potency at postjunctional alpha-1 adrenergic receptor in pithed rat diastolic bp test; type: functional
Outline: (§1)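 Pithed rats; iv dose (μg/kg) giving a 2-fold shift (DR2) of the cirazoline dose-response curve on diastolic blood pressure. Separate groups, n = 6 minimum.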

[7] = molecular target: T4, Adenosine receptor A1 (Rattus norvegicus) (UniProt P25099); experiment: Compound was evaluated for its ability to antagonise the inhibitory activity of phenylephrine, relative to idazoxan at postjunctional alpha-1 adrenergic receptor in rat anococcygeus; type: functional
T4 sequence (whole entry): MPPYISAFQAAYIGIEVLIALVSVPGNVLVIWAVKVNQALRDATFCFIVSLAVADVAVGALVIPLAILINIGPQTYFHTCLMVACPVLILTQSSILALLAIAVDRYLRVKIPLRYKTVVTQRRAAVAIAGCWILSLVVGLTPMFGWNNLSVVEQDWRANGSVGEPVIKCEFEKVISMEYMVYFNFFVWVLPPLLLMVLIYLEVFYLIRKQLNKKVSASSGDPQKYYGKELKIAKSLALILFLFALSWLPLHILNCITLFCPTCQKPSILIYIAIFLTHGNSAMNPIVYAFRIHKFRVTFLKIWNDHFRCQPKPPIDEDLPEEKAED

[8] = molecular target: T3, Adrenergic receptor alpha-1 (Rattus norvegicus); experiment: Compound was evaluated for the antagonist potency at postjunctional alpha-1 adrenergic receptor in pithed rat diastolic bp test,; type: functional; outline: as §1
[9] = molecular target: Adenosine A2 receptor (Rattus norvegicus) (UniProt P29276+P30543); experiment: Compound was evaluated for its ability to antagonise the inhibitory activity of clonidine, relative to idazoxan at prejunctional alpha-2 adrenergic receptor in rat vas deferens; type: functional, tissue-based

Compound	Ki [1]	Ki [2]	AD50 [3]	also measured
CC1(C2=NCCN2)COc2ccccc2O1 (single isomer, unassigned; (+)) [listing 1 of 2 here]	0.285 µM	0.0024 µM	0.0258 mg/kg	–
CC1(C2=NCCN2)COc2ccccc2O1 (single isomer, unassigned; (+)) [listing 2 of 2 here]	–	–	–	Antagonist potency [4]: 1.3; Antagonist potency [5]: 0.09
COC1(C2=NCCN2)COc2ccccc2O1 (single isomer, unassigned; (+)) [listing 2 of 2 here]	–	–	–	Antagonist potency [6]: 58.9
CC1(C2=NCCN2)COc2ccccc2O1 (single isomer, unassigned; (-)) [listing 1 of 2 here]	–	–	–	Antagonist potency [7]: < 0.023; Antagonist potency [4]: 0.005
C=C(C)C1(C2=NCCN2)COc2ccccc2O1 (single isomer, unassigned; (+)) [listing 2 of 2 here]	–	–	–	Antagonist potency [4]: 0.0003; Antagonist potency [5]: 0.03
COC1(C2=NCCN2)COc2ccccc2O1 (stereo in doubt; 4) [listing 1 of 2 here]	0.066 µM	0.0008 µM	0.00268 mg/kg	–
CC1(C2=NCCN2)COc2ccccc2O1 (stereo in doubt; 7) [listing 1 of 2 here]	0.449 µM	0.0044 µM	0.0527 mg/kg	–
COC1(C2=NCCN2)COc2ccccc2O1 (single isomer, unassigned; (-)) [listing 2 of 2 here]	–	–	–	Antagonist potency [8]: 12800
C=C(C)C1(C2=NCCN2)COc2ccccc2O1 (stereo in doubt; 12) [listing 1 of 2 here]	–	–	–	Antagonist potency [4]: 0.8; Antagonist potency [5]: 0.6
C=C(C)C1(C2=NCCN2)COc2ccccc2O1 (stereo in doubt; 10) [listing 2 of 2 here]	–	–	–	Antagonist potency [4]: 0.4; Antagonist potency [5]: 0.07
COC1(C2=NCCN2)COc2ccccc2O1 (stereo in doubt; 4) [listing 2 of 2 here]	–	–	–	Antagonist potency [6]: 176
CC1(C2=NCCN2)COc2ccccc2O1 (single isomer, unassigned; (-)) [listing 2 of 2 here]	13.329 µM	0.487 µM	2.567 mg/kg	–
CC1(C2=NCCN2)COc2ccccc2O1 (stereo in doubt; 7) [listing 2 of 2 here]	–	–	–	Antagonist potency [9]: 0.67; Antagonist potency [5]: 0.28

Continued, in another order:

Ki [1]	Ki [2]	Compound	AD50 [3]	also measured
46.439 µM	8.734 µM	C=C(C)C1(C2=NCCN2)COc2ccccc2O1 (single isomer, unassigned; (+)) [listing 1 of 2 here]	>14.444 mg/kg	–
0.027 µM	0.00036 µM	COC1(C2=NCCN2)COc2ccccc2O1 (single isomer, unassigned; (+)) [listing 1 of 2 here]	0.00225 mg/kg	–
1.794 µM	0.0163 µM	C=C(C)C1(C2=NCCN2)COc2ccccc2O1 (stereo in doubt; 10) [listing 1 of 2 here]	0.0712 mg/kg	–
6.763 µM	0.256 µM	COC1(C2=NCCN2)COc2ccccc2O1 (single isomer, unassigned; (-)) [listing 1 of 2 here]	0.786 mg/kg	–
1.473 µM	0.008 µM	C=C(C)C1(C2=NCCN2)COc2ccccc2O1 (stereo in doubt; 12) [listing 2 of 2 here]	0.0539 mg/kg	–
